Test results from ChEMBL document CHEMBL2203019, “Cytotoxic cyclic depsipeptides from the Australian marine sponge Neamphius huxleyi” (J Nat Prod, 2012).
Where a name gives a salt, the structure may show the parent alone. The source made the active and inactive calls. The calls are words filed in the database; no cut-off is given here.

Key:
NFF = assay: Cytotoxicity against human NFF cells after 72 hrs by alamar blue assay; assay type: cell-based
Procedure, shortened: (§1)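 Cells were kept in DMEM with 10% FBS and penicillin/streptomycin at 37 °C and 5% CO2. 1000 cells/well adhered overnight, then were exposed for 72 h to a 10-point series from 100 μM to 3 nM final (1% DMSO). Alamar blue was added to 10% final for 24 h, and fluorescence was read at ex 535/em 590 nm. Triplicates were run. IC50 came from nonlinear regression, as mean ± SD of two independent experiments. Vincristine was the positive control.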

A549 [1] = assay: Cytotoxicity against human A549 cells assessed as cell proliferation at 100 nM after 48 hrs by confocal microscopic analysis
A549 [2] = assay: Cytotoxicity against human A549 cells after 72 hrs by alamar blue assay; assay type: functional, cell-based; details: A549, 72 h; procedure, shortened: as §1
PC-3 = assay: Cytotoxicity against human PC3 cells after 72 hrs by alamar blue assay; assay type: functional, cell-based; details: PC-3, 72 h
Procedure, shortened: (§2)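 Cells were grown in RPMI with 10% FBS and penicillin/streptomycin (37 °C, 5% CO2). Plates held 1000 cells/well and were left overnight to adhere. Compounds were given for 72 h over 10 concentrations from 100 μM to 3 nM final, with 1% DMSO. Viability was read with Alamar blue at 10% final for 24 h (fluorescence ex 535/em 590 nm). Each concentration was run in triplicate. IC50 was fitted by nonlinear regression, as mean ± SD of two experiments. Vincristine served as positive control.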

A549 [3] = assay: Cytotoxicity against human A549 cells assessed as cell index at 100 nM after 72 hrs by alamar blue assay; assay type: functional, cell-based; details: in the assay text read “xCelligence impedance assay” for “alamar blue assay”
Procedure, shortened: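 Real-time impedance (cell index) was recorded on an xCelligence system. A549 cells were seeded at 4000/well, settled 30 min at room temperature, then recorded at 37 °C, 5% CO2. Next day, half the medium was swapped for medium holding 2× compound. Vehicle was 1% DMSO. Runs were in triplicate, in two independent experiments. Readings were taken every minute for 2 h, then hourly to 72 h.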

[4] = Cytotoxicity against human HEK cells after 72 hrs by alamar blue assay; assay type: cell-based; details: HEK293, 72 h; procedure, shortened: as §1
LNCaP = assay: Cytotoxicity against human LNCAP cells after 72 hrs by alamar blue assay; assay type: functional, cell-based; procedure, shortened: as §2
HeLa = assay: Cytotoxicity against human HeLa cells after 72 hrs by alamar blue assay; assay type: functional, cell-based; procedure, shortened: as §2

SMILES | IC50 (NFF) | Activity (A549 [1]) | IC50 (A549 [2]) | IC50 (PC-3) | Activity (A549 [3]) | IC50 [4] | IC50 (LNCaP) | IC50 (HeLa)
CCC(C)C[C@@H](C)[C@@H](O)[C@@H](C)C(=O)N[C@@H](CC(N)=O)C(=O)N[C@@H](CCCNC(=N)N)[C@@H](O)[C@@H](O)C(=O)NC(C(=O)N[C@H]1C(=O)N[C@H]([C@H](C)O)C(=O)N[C@H](CCCNC(=N)N)C(=O)N[C@@H](CC(C)C)C(=O)N(C)[C@@H](CCC(N)=O)C(=O)N[C@H]([C@H](OC)c2ccc(O)cc2)C(=O)N2CCCC[C@H]2C(=O)O[C@@H]1C)C(C)C(C)C(N)=O (relative stereo) | 150 nM | inactive | 91 nM | 130 nM | inactive | 88 nM | 110 nM | 210 nM
CO[C@H](c1ccc(O)cc1)[C@H]1NC(=O)[C@H](CCC(=O)O)N(C)C(=O)[C@H](CC(C)C)NC(=O)[C@@H](CCCNC(=N)N)NC(=O)[C@@H]([C@H](C)O)NC(=O)[C@H](NC(=O)C(NC(=O)[C@H](O)[C@H](O)[C@H](CCCNC(=N)N)NC(=O)[C@H](CC(N)=O)NC(=O)[C@H](C)[C@H](O)[C@H](C)CC(C)C)C(C)C(C)C(N)=O)[C@@H](C)OC(=O)[C@@H]2CCCCN2C1=O (relative stereo) | 260 nM |  | 131 nM | 110 nM |  | 160 nM | 190 nM | 170 nM
CO[C@H](c1ccc(O)cc1)[C@H]1NC(=O)[C@H](CCC(N)=O)N(C)C(=O)[C@H](CC(C)C)NC(=O)[C@@H](CCCNC(=N)N)NC(=O)[C@@H]([C@H](C)O)NC(=O)[C@H](NC(=O)C(NC(=O)[C@H](O)[C@H](O)[C@H](CCCNC(=N)N)NC(=O)[C@H](CC(N)=O)NC(=O)[C@H](C)[C@H](O)[C@H](C)CC(C)C)C(C)C(C)C(N)=O)[C@@H](C)OC(=O)[C@@H]2CCCCN2C1=O (relative stereo) | 370 nM |  | 130 nM | 170 nM |  | 200 nM | 230 nM | 110 nM
CC[C@]1(O)C[C@H]2CN(CCc3c([nH]c4ccccc34)[C@@](C(=O)OC)(c3cc4c(cc3OC)N(C=O)[C@H]3[C@@](O)(C(=O)OC)[C@H](OC(C)=O)[C@]5(CC)C=CCN6CC[C@]43[C@@H]65)C2)C1 [VINCRISTINE SULFATE] | 17 nM |  | 20 nM | 15 nM |  | 31 nM | 6.1 nM | 36 nM
